Measurements collected from several papers.
Compare with care: the assays were run in different laboratories. pIC50: −log10 of the molar value.
IDE: Insulin-degrading enzyme (IDE, Homo sapiens, UniProt P14735)
gag-pol integrase: Gag-Pol polyprotein, integrase (gag-pol, Human immunodeficiency virus 1, UniProt P12497)
P2RX7: P2X purinoceptor 7 (P2RX7, Homo sapiens, UniProt Q99572)
MET: Hepatocyte growth factor receptor (MET, Homo sapiens, UniProt P08581)
TGFBR1: TGF-beta receptor type-1 (TGFBR1, Homo sapiens, UniProt P36897)
HDAC3: Histone deacetylase 3 (HDAC3, Homo sapiens, UniProt O15379)

SMILES	target	assay	pIC50
NC(=O)[C@H](Cc1c[nH]cn1)NC(=O)CN(CC(=O)O)Cc1ccccc1	IDE	enzyme activity, inhibitor, fluorescence	5.85
Cc1cnc(-c2ccc(-c3ccc(NC(=O)Nc4c(F)cc(F)cc4F)cc3F)c3c2C(=O)NC3)[nH]1	TRAF2 and NCK-interacting protein kinase (TNIK, Homo sapiens, UniProt Q9UKE5)	enzyme activity, inhibitor	8.39
CC(C)(C)OC(=O)[C@H](Cc1c[nH]cn1)NC(=O)CN(CC(=O)O)Cc1ccccc1	IDE	enzyme activity, inhibitor, fluorescence	6.10
O=C(O)[C@H](Cc1ccc2ccccc2c1)NC(=O)C1(c2ccc3ccccc3c2)CCN(S(=O)(=O)c2ccccc2)CC1	gag-pol integrase	enzyme activity, inhibitor, TR-FRET	4.26
Cc1[nH]c(/C=C2\C(=O)Nc3ccc(S(=O)(=O)N(C)c4cccc(Cl)c4)cc32)c(C)c1C(=O)N1CCN(C)CC1	Hepatocyte growth factor receptor, non-phosphorylated (MET, Homo sapiens, UniProt P08581)	enzyme activity, inhibitor, TR-FRET	8.30
C[C@H]1C[C@@H](N2C(=N)N[C@](C)(c3cccc(Nc4ccc(C5CC5)nc4)c3Cl)CC2=O)CCO1	Sodium channel protein type 10 subunit alpha (SCN10A, Homo sapiens, UniProt Q9Y5Y9)	ion current, inhibitor, patch clamp	5.10
CNC(=O)c1cc2c(Oc3ccc(NC(=O)C4(C(=O)Nc5ccc(F)cc5)CC4)cc3)ccnc2cc1OC	Hepatocyte growth factor receptor (MET, Homo sapiens, UniProt P08581, Y1230H)	enzyme activity, inhibitor, radiometric	8.30
O=C(O)CC1=C/C(=C\c2cccc(-c3ccc(F)cc3)n2)c2ccc(F)cc21	Prostaglandin G/H synthase 2 (Ptgs2, Mus musculus, UniProt Q05769)	enzyme activity, inhibitor	6.17
O=C(Nc1ccccc1OS(=O)(=O)c1ccc(F)cc1)c1ccc2ncccc2c1	P2RX7	calcium signal, antagonist	6.20
COc1ccc2c(Oc3ccc4c(C(=O)Nc5ccccc5N)cccc4c3)ccnc2c1	MET	enzyme activity, inhibitor	< 6.30
O=C(Nc1ccn(Cc2ccc(O)cc2C(F)(F)F)n1)c1c(F)cccc1F	P2RX7	ion current	< 5.00
O=C(O)CN(CCCc1ccccc1)CC(=O)N[C@H](CO)Cc1c[nH]cn1	IDE	enzyme activity, inhibitor, fluorescence	5.80
Cc1cc(Oc2ccc(NC(=O)c3sc(-c4ccc(F)cc4)nc3C)cc2)c2nncn2n1	MET	enzyme activity, inhibitor, mobility shift	6.10
O=C(O)C(CCC(c1ccccc1)(c1ccccc1)c1ccccc1)NCc1ccccc1 (racemic)	Kinesin-like protein KIF11 (KIF11, Homo sapiens, UniProt P52732)	ATPase activity, inhibitor	< 4.31
COC(=O)c1ccc(NC(=O)NC2=CC(=O)CC(C)(C)C2)cc1	crk3 (Leishmania mexicana, UniProt O15851)	enzyme activity, inhibitor, radiometric	5.48
COC(=O)[C@H](Cc1c[nH]cn1)NC(=O)CN(CC(=O)NO)Cc1ccccc1	IDE	enzyme activity, inhibitor, fluorescence	5.49
Cc1cc(Oc2ccc(NC(=O)c3sc(-c4ccccc4)nc3C)cc2)c2nncn2n1	MET	enzyme activity, inhibitor, mobility shift	6.06
COc1cccc(F)c1Cn1cnc(-c2ccc(F)cc2)c1-c1ccncc1	TGFBR1	cell-free assay, TR-FRET	5.91

SMILES	target	assay	pIC50
O=C(O)C1=CC(=C(c2ccc(O)c(C(=O)O)c2)c2ccc(O)c(C(=O)O)c2)C=CC1=O	Lysosomal acid lipase/cholesteryl ester hydrolase (LIPA, Homo sapiens, UniProt P38571)	enzyme activity, inhibitor	5.87
CCCC[C@H](NC(=O)C1CN(C)C1)c1ncc(-c2cc3ccccc3nc2OC)[nH]1	HDAC3	enzyme activity, inhibitor	7.80
CC(C)(C)OC(=O)N1CCC(C(=O)N[C@@H](Cc2ccc3ccccc3c2)C(=O)O)(c2ccccc2)CC1	gag-pol integrase	enzyme activity, inhibitor, TR-FRET	4.04
COC(=O)[C@H](Cc1c[nH]cn1)NC(=O)CN(CCc1c[nH]c2ccccc12)CC(=O)O	IDE	enzyme activity, inhibitor, fluorescence	5.92
CN1CCN(c2ccc(Nc3ncc4cc(C#N)c(=O)n(C5CCCC5)c4n3)cc2)CC1	TGFBR1	enzyme activity, inhibitor	5.73
CCCc1ccc(S(=O)(=O)Oc2ccccc2NC(=O)c2ccc3ncccc3c2)cc1	P2RX7	calcium signal, antagonist	5.66
CC(C)n1nc(-c2ccc3c(c2)sc2ccccc23)c2c(N)ncnc21	Calmodulin-domain protein kinase 1, putative (Cryptosporidium parvum, UniProt A3FQ16)	enzyme activity, inhibitor	< 5.52
COC(=O)[C@H](Cc1c[nH]cn1)NC(=O)CN(CCCCc1ccccc1)CC(=O)O	IDE	enzyme activity, inhibitor, fluorescence	6.22
CCn1ncc2c1-c1cnc(N)c(c1)O[C@H](C)c1cc(F)ccc1-c1nn(C)nc1C2	Macrophage colony-stimulating factor 1 receptor (CSF1R, Homo sapiens, UniProt P07333)	enzyme activity, inhibitor, radiometric	6.31
Cc1cc(Oc2ccc(NC(=O)c3cc(-c4cccs4)no3)cc2F)c2nncn2n1	MET	enzyme activity, inhibitor, mobility shift	6.27
CC(C)C[C@H]1CC(=O)N[C@@H](C)C(=O)N[C@@H](CCCCCC(=O)O)C(=O)N[C@@H](Cc2c[nH]c3ccccc23)C(=O)N1	HDAC3	enzyme activity, inhibitor	6.22
CC/C=C\C/C=C\C/C=C\C/C=C\C/C=C\CCCC(=O)O	POLE (Homo sapiens, UniProt Q07864)	enzyme activity, inhibitor	4.46
CC(C)C[C@H](NC(=O)[C@H](Cc1ccccc1)NC(=O)[C@H](Cc1ccc(O)cc1)NC(=O)CNC(=O)[C@H](CCCNC(=N)N)NC(=O)[C@H](CO)NC(=O)[C@H](CCC(N)=O)NC(=O)[C@H](CO)NC(=O)[C@H](C)NC(=O)[C@H](Cc1ccccc1)NC(=O)[C@@H]1CCCN1C(=O)[C@H](CO)NC(=O)[C@H](CCC(N)=O)NC(=O)[C@H](Cc1ccccc1)NC(=O)[C@H](CCC(=O)O)NC(=O)[C@H](CCC(=O)O)NC(=O)[C@H](CC(=O)O)NC(=O)[C@@H](NC(=O)[C@H](CCCNC(=N)N)NC(=O)[C@@H](N)Cc1ccccc1)C(C)C)C(=O)N[C@@H](Cc1ccccc1)C(=O)N[C@@H](CCCNC(=N)N)C(=O)N1CCC[C@H]1C(=O)N[C@@H](CCCNC(=N)N)C(=O)N[C@@H](CC(N)=O)C(N)=O	Neuromedin-U receptor 2 (NMUR2, Homo sapiens, UniProt Q9GZQ4)	ligand displacement, radioligand	9.66
O=C(O)CN(CC(=O)N[C@H](CO)Cc1c[nH]cn1)Cc1ccccc1	IDE	enzyme activity, inhibitor, fluorescence	5.39
Cc1ccc(S(=O)(=O)Oc2ccccc2NC(=O)c2ccc3ncccc3c2)cc1	P2RX7	calcium signal, antagonist	5.83
COC(=O)[C@H](CCCNC(=N)N)NC(=O)CN(CC(=O)O)Cc1ccccc1	IDE	enzyme activity, inhibitor, fluorescence	4.44
Oc1c2ccccc2c2c3c(cccc13)N=N2	Tyrosine-protein kinase JAK3 (JAK3, Homo sapiens, UniProt P52333)	enzyme activity, inhibitor	6.46
